In PMC10276036 (International Journal for Parasitology: Drugs and Drug …, 2023):

Columns and labels:
[1] = test system: amastigote stage of T. cruzi; assay: Activity against amastigote stage; format: cell-based, Trypanosoma cruzi; conditions: CC50/IC50, murine macrophages vs amastigotes
[2] = test system: epimastigotes of Trypanosoma cruzi (Y strain); assay: Activity against epimastigote stage; format: cell-based; conditions: CC50/IC50, murine macrophages vs epimastigotes
How it was run: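 Y-strain epimastigotes, maintained in LIT + 10% FBS at 26 °C, seeded at 10^5/well with serial dilutions of test compound and 10% alamarBlue. After 3 days (exponential growth), fluorescence was read and dying parasites were confirmed by microscopy. IC50 came from nonlinear regression. CC50 came from the J774A.1 alamarBlue assay, and SI = CC50/IC50.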

[3] = Cytotoxicity on murine cells; format: cell-based; conditions: mouse, J774A.1 macrophages
How it was run: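 J774A.1 macrophages, maintained in DMEM + 10% FBS at 37 °C and 5% CO2, seeded at 10^4/well and left until fully adherent. Serial dilutions of test compound were then added in RPMI 1640 instead of DMEM, whose colour disturbs alamarBlue fluorescence. After 24 h at 37 °C and 5% CO2, alamarBlue fluorescence was read.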

SMILES: O=C(Cn1ccnc1[N+](=O)[O-])NCc1ccccc1 [BENZ, benznidazole]
- Selectivity index against amastigote stage [1]: 149.8
- Selectivity index (SI) against epimastigote stage [2]: 57.8
- CC50 at 24 h [3]: 399.9 ± 1.4 µM
